From ChEMBL document CHEMBL3045454, “Synthesis and fungicidal activity of aryl carbamic acid-5-aryl-2-furanmethyl ester” (2010)

Tests used:
Fusarium oxysporum = test: Fungicidal activity Fusarium oxysporum assessed as inhibition of mycelium growth at 50 mg/L at 24 degC measured after 2 days; conditions: 48 h
Corynespora cassiicola [1] = test: Fungicidal activity Corynespora cassiicola assessed as inhibition of mycelium growth at 50 mg/L at 24 degC measured after 2 days; assay type: functional; conditions: 48 h
How it was run: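 Mycelial growth assay on potato dextrose agar. The compound, as a 50 mg L^-1 DMF solution, is mixed into the PDA and a fungus cake is placed on it. DMF serves as blank. Plates are incubated at 24 ± 0.5 °C for 2 days. Mycelial diameters are measured and the inhibitory rate is calculated from them. Three replicates.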

Plutella xylostella [2] = test: Insecticidal activity against Plutella xylostella (diamondback moth) assessed as mortality at 600 mg/L measured after 72 hr; assay type: functional
Culex pipiens pallens = test: Larvicidal activity against fourth-instar Culex pipiens pallens (mosquito) assessed as mortality at 2000 mg/L measured after 8 days; assay type: functional; conditions: 192 h
How it was run: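 Twenty fourth-instar Culex pipiens pallens larvae are placed in 10 mL of the test solution (acetone/distilled water, final 2000 mg L^-1) and reared for 8 days. Mortality is recorded as percent dead. Acetone serves as blank. Four replicates.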

Botrytis cinerea = test: Fungicidal activity Botrytis cinerea assessed as inhibition of mycelium growth at 50 mg/L at 24 degC measured after 2 days; conditions: 48 h
Corynespora cassiicola [3] = test: Fungicidal activity Corynespora cassiicola assessed as inhibition of mycelium growth at 50 mg/L at 24 degC measured after 2 days; conditions: 48 h
Plutella xylostella [4] = test: Insecticidal activity against Plutella xylostella assessed as mortality at 5 mg/L measured after 72 hr; assay type: functional

Row | SMILES | inhibition at 50 µg/mL (Fusarium oxysporum) [%] | inhibition at 50 µg/mL (Corynespora cassiicola [1]) [%] | mortality at 600 µg/mL (Plutella xylostella [2]) [%] | mortality at 2000 µg/mL (Culex pipiens pallens) [%] | inhibition at 50 µg/mL (Botrytis cinerea) [%] | inhibition at 50 µg/mL (Corynespora cassiicola [3]) [%] | mortality at 5 µg/mL (Plutella xylostella [4]) [%]
1 | COC(=O)NC(=S)Nc1ccccc1NC(=S)NC(=O)OC [THIOPHANATE METHYL] | 34.2 |  |  |  |  |  | 
2 | O=C(NC(=O)c1ccccc1Cl)OCc1ccc(-c2ccccc2F)o1 | 1.5 | 65.3 | 0 | 10 | 34.4 | 26.3 | 
3 | O=C(NC(=O)c1ccccc1Cl)OCc1ccc(-c2cccc(F)c2)o1 | 14.5 | 53.3 | 0 | 10 | 48.9 | 37.3 | 
4 | Cc1cc(C)nc(Nc2ccccc2)n1 [PYRIMETHANIL] |  |  |  |  | 48.9 |  | 
5 | O=C(NC(=O)c1c(Cl)cccc1Cl)OCc1ccc(-c2cccc(Cl)c2)o1 | 14.5 | 53.3 | 10 | 10 | 13 | 19 | 
6 | O=C(NC(=O)c1c(Cl)cccc1Cl)OCc1ccc(-c2ccccc2Cl)o1 | 35.3 | 83.1 | 0 | 0 | 41.4 | 34.7 | 
7 | O=C(NC(=O)c1ccccc1Cl)OCc1ccc(-c2ccccc2Br)o1 | 25.2 | 67.3 | 0 | 0 | 54.3 | 42.5 | 
8 | O=C(NC(=O)c1ccccc1Cl)OCc1ccc(-c2cccc(Cl)c2)o1 | -3.03 | 38.6 | 0 | 0 | 24.1 | 24.9 | 
9 | N#Cc1nn(-c2c(Cl)cc(C(F)(F)F)cc2Cl)c(N)c1[S+]([O-])C(F)(F)F (stereo unspecified) [FIPRONIL] |  |  |  |  |  |  | 100
10 | O=C(NC(=O)c1c(Cl)cccc1Cl)OCc1ccc(-c2ccc(Cl)cc2)o1 | 44.6 | 67.9 | 10 | 0 | 48.1 | 33.3 | 
11 | O=C(NC(=O)c1ccccc1Cl)OCc1ccc(-c2ccc(F)cc2)o1 | 4.46 | 60.6 | 0 | 10 | 40.6 | 38.6 | 
12 | O=C(NC(=O)c1c(Cl)cccc1Cl)OCc1ccc(-c2ccccc2F)o1 | 1.5 | 70.4 | 10 | 0 | 57.3 | 36 | 
13 | O=C(NC(=O)c1ccccc1Cl)OCc1ccc(-c2ccccc2Cl)o1 | 0 | 69.8 | 0 | 20 | 25 | 43.8 | 
14 | O=C(NC(=O)c1c(F)cccc1F)OCc1ccc(-c2ccccc2F)o1 | 44.6 |  | 0 | 0 | 70.4 | 44.5 | 
15 | O=C(NC(=O)c1c(F)cccc1F)OCc1ccc(-c2cccc(Cl)c2)o1 | 45.4 |  | 0 | 10 | 63.5 | 50.5 | 
16 | O=C(NC(=O)c1c(F)cccc1F)OCc1ccc(-c2ccc(F)cc2)o1 | 49.4 | 56 | 10 | 0 | 58.5 | 22.1 | 

Row | SMILES | inhibition at 50 µg/mL (Fusarium oxysporum) [%] | inhibition at 50 µg/mL (Corynespora cassiicola [1]) [%] | mortality at 600 µg/mL (Plutella xylostella [2]) [%] | mortality at 2000 µg/mL (Culex pipiens pallens) [%] | inhibition at 50 µg/mL (Botrytis cinerea) [%] | inhibition at 50 µg/mL (Corynespora cassiicola [3]) [%] | mortality at 5 µg/mL (Plutella xylostella [4]) [%]
17 | O=C(NC(=O)c1ccccc1Cl)OCc1ccc(-c2ccc(Br)cc2)o1 | 10.2 | 50.2 | 0 | 10 | 34.4 | 59.9 | 
18 | O=C(NC(=O)c1c(F)cccc1F)OCc1ccc(-c2ccc(Br)cc2)o1 | 7.38 | 63.3 | 10 | 0 | 62.2 | 57.8 | 
19 | N#Cc1c(Cl)c(Cl)c(Cl)c(C#N)c1Cl [CHLOROTHALONIL] |  |  |  |  |  | 23.3 | 
20 | O=C(NC(=O)c1c(Cl)cccc1Cl)OCc1ccc(-c2cccc(F)c2)o1 | 8.82 | 62 | 20 | 10 | 32.6 | 12.9 | 
21 | O=C(NC(=O)c1c(Cl)cccc1Cl)OCc1ccc(-c2ccc(F)cc2F)o1 | 15.9 | 63.3 | 1 | 10 | 27.9 | 16 | 
22 | O=C(NC(=O)c1ccccc1Cl)OCc1ccc(-c2ccc(Cl)cc2)o1 | 14.5 | 75.5 | 0 | 10 | 55.1 | 66 | 
23 | O=C(NC(=O)c1c(Cl)cccc1Cl)OCc1ccc(-c2ccccc2Br)o1 | 42.3 | 79.2 | 0 | 0 | 44.8 | 39.9 | 
24 | CC(C)(C)N(NC(=O)c1ccccc1)C(=O)c1ccccc1 [RH-5849] |  |  |  | 0 |  |  | 
25 | O=C(NC(=O)c1c(F)cccc1F)OCc1ccc(-c2ccc(Cl)cc2)o1 | 92.3 |  | 0 | 10 | 100 | 71.6 | 
26 | O=C(NC(=O)c1c(F)cccc1F)OCc1ccc(-c2cccc(F)c2)o1 | 7.63 | 38.4 | 0 | 10 | 60.4 | 31.5 | 
27 | O=C(NC(=O)c1c(F)cccc1F)OCc1ccc(-c2ccccc2Cl)o1 | 41.2 | 36.6 | 0 | 0 | 66.6 | 43.5 | 
28 | O=C(NC(=O)c1c(F)cccc1F)OCc1ccc(-c2ccccc2Br)o1 | 42.3 |  | 10 | 20 | 54.3 | 52.2 | 
29 | O=C(NC(=O)c1c(Cl)cccc1Cl)OCc1ccc(-c2ccc(F)cc2)o1 | 35.3 | 72.7 | 0 | 0 | 37.1 | 37.3 | 
30 | O=C(NC(=O)c1c(Cl)cccc1Cl)OCc1ccc(-c2ccc(Br)cc2)o1 | 32.8 | 64.7 | 0 | 10 | 52.8 | 54.4 | 
31 | O=C(NC(=O)c1c(F)cccc1F)OCc1ccc(-c2ccc(F)cc2F)o1 | 44.6 |  | 0 | 10 | 64 | 42.5 | 
